Results reported in ChEMBL document CHEMBL3769308, “Melanin-Concentrating Hormone Receptor 1 Antagonists Lacking an Aliphatic Amine: Synthesis and Structure-Activity Relationships of Novel 1-(Imidazo[1,2-a]pyridin-6-yl)pyridin-2(1H)-one Derivatives” (J Med Chem, 2016).

How the values were obtained:
[1] = target: Melanin-concentrating hormone receptor 1 (Rattus norvegicus, UniProt P97639); assay: Displacement of [125I]-MCH (4 to 19 residues) from rat MCHR1 expressed in CHO cell membranes after 1 hr by liquid scintillation counting analysis
Outline: (§1)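 Membranes from MCHR1-expressing CHO cells, homogenized in NaHCO3/EDTA with protease inhibitors, 100000g pellet held at 2 mg/mL protein in 20 mM Tris-HCl pH 7.5, 5 mM EDTA, protease inhibitors.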

[2] = target: T1, Melanin-concentrating hormone receptor 1 (Homo sapiens, UniProt Q99705); assay: Displacement of [125I]-MCH (4 to19 residues) from human MCHR1 expressed in CHO cell membranes after 1 hr by liquid scintillation counting analysis; outline: as §1
[3] = Lipophilicity, log D of the compound at pH 7.4; assay type: physicochemical; conditions: buffer
Outline: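 Chromatographic HPLC method with UV detection, estimating octanol/buffer partition at pH 7.4.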

Rattus norvegicus [4] = assay: Antiobesity activity in diet-induced obese F344/jcl rat assessed as reduction in body weight at 1 mg/kg, po qd administered through repeated dosing for 2 weeks measured during 2 weeks of dosing relative to vehicle-treated control; assay type: functional; set-up: scale not given: the % may be the effect or the level left
Outline: (§2)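 Male DIO F344/Jcl rats (45 weeks old) on high-fat diet since 5 weeks of age, singly housed, habituated to oral dosing with tap water, grouped by day−1 food intake and body weight. Once-daily oral dosing in 0.5% methylcellulose at 2 mL/kg for 2 weeks, 1−3 h before dark onset, 6 rats/group. Food intake measured every 2 or 3 days; body weight change as % of initial.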

Rattus norvegicus [5] = assay: Anorectic activity in diet-induced obese F344/jcl rat assessed as inhibition of cumulative food intake at 1 mg/kg, po qd administered through repeated dosing for 2 weeks measured during 2 weeks of dosing relative to vehicle-treated control; assay type: functional; conditions: 336 h; outline: as §2
[6] = target: T1, Melanin-concentrating hormone receptor 1; assay type: functional, cell-based, CHO

Chain of Melanin-concentrating hormone receptor 1 (Rattus norvegicus, UniProt P97639) (P97639 whole entry, the tested form may be a part): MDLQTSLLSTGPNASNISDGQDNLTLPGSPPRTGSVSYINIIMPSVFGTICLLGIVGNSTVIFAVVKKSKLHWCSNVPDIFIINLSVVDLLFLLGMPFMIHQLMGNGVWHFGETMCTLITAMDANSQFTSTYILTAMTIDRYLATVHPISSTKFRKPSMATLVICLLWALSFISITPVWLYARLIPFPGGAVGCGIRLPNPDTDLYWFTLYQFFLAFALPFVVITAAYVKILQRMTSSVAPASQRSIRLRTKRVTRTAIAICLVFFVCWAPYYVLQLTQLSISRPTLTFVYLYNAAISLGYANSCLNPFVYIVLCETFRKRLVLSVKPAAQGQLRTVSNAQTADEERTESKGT
T1 sequence (Q99705 whole entry, the tested form may be a part): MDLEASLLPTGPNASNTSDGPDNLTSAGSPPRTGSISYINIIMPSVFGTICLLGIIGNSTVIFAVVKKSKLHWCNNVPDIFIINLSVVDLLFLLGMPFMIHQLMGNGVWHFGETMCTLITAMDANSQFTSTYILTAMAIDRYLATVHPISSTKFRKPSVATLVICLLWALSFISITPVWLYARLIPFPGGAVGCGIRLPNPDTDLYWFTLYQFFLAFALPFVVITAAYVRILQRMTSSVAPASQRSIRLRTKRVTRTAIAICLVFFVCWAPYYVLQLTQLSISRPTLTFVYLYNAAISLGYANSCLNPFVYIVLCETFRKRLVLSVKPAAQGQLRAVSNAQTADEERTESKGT

| SMILES | IC50 [1] | IC50 [2] | logD [3] | Activity (Rattus norvegicus [4]) | inhibition in vivo at 1 mg/kg (Rattus norvegicus [5]) | IC50 [6] |
| --- | --- | --- | --- | --- | --- | --- |
| Cc1c(C2CC2)nc2ccc(-n3ccc(OCc4ccc(F)cc4)cc3=O)cn12 | 0.028 µM | 0.047 µM | – | – | – | – |
| Cc1c(C2CC2)nc2ccc(-n3ccc(OCc4ccc(Cl)cn4)cc3=O)cn12 | 0.019 µM | 0.024 µM | – | – | – | – |
| Cc1c(C2CC2)nc2ccc(-n3ccc(OCc4cncnc4)cc3=O)cn12 | > 1 µM | > 1 µM | – | – | – | – |
| Cc1nc2ccc(NC(=O)COc3ccc(OC(F)(F)F)cc3)cn2c1C | 0.0078 µM | 0.0038 µM | – | – | – | – |
| Cc1c(C2CC2)cc2ccc(NC(=O)COc3ccc(OC(F)(F)F)cc3)cn12 | > 1 µM | > 1 µM | – | – | – | – |
| Cc1c(CC#N)nc2ccc(-n3ccc(OCc4ccc(F)cc4)cc3=O)cn12 | 0.17 µM | 0.18 µM | – | – | – | – |
| Cc1c(C#N)nc2ccc(-n3ccc(OCc4ccc(F)cc4)cc3=O)cn12 | > 1 µM | > 1 µM | – | – | – | – |
| Cc1c(C2CC2)nc2ccc(-n3cnc(OCc4ccc(Cl)cc4)cc3=O)cn12 | 0.14 µM | 0.15 µM | 2.9 | – | – | – |
| Cc1c(C2CC2)nc2ccc(-n3ccc(Oc4ccc(OC(F)(F)F)cc4)cc3=O)cn12 | 0.95 µM | > 1 µM | – | – | – | – |
| Cc1c(C2CC2)nc2ccc(-n3ccc(OCc4ccccn4)cc3=O)cn12 | 0.15 µM | 0.24 µM | – | – | – | – |
| Cc1c(C2CC2)nc2ccc(-n3cccc(Oc4ccc(OC(F)(F)F)cc4)c3=O)cn12 | 0.24 µM | 0.27 µM | – | – | – | – |
| CC(C)CC(N(C)C)C1(c2ccc(Cl)cc2)CCC1 (stereo not drawn) [SIBUTRAMINE] | – | – | – | 3.4% | 21.5% | – |
| Cc1c(C2CC2)nc2ccc(-n3ccc(OCc4ccc(Cl)cc4)nc3=O)cn12 | 0.03 µM | 0.037 µM | 2.8 | – | – | 0.14 µM |
| Cc1c(C2CC2)nc2ccc(-n3ccc4oc(-c5ccc(Cl)cc5)cc4c3=O)cn12 | 0.011 µM | 0.0068 µM | – | – | – | 0.042 µM |
| Cc1oc2ccc(NC(=O)COc3ccc(OC(F)(F)F)cc3)cc2c1C | > 1 µM | > 1 µM | – | – | – | – |
| CC(=O)c1nc2ccc(-n3ccc(OCc4ccc(F)cc4)cc3=O)cn2c1C | > 1 µM | > 1 µM | – | – | – | – |
| Cc1c(C2CC2)nc2ccc(-n3ccc4c(c3=O)CCC(c3ccc(Cl)cc3)O4)cn12 (stereo not drawn) | 0.062 µM | 0.094 µM | – | – | – | – |
| Cc1c(C2CC2)nc2ccc(-n3ccc(OCc4csc(Cl)c4)cc3=O)cn12 | 0.0075 µM | 0.0077 µM | – | – | – | 0.019 µM |
| Cc1nc2ccc(-n3ccc(OCc4ccccc4)cc3=O)cn2c1C | 0.08 µM | 0.078 µM | – | – | – | – |
